Test results reported in ChEMBL document CHEMBL1154864, “Oblongolides from the endophytic fungus Phomopsis sp. BCC 9789” (J Nat Prod, 2010).
In brackets after ≈: the same amount, converted by molar mass.

Assays:
Vero = assay: Cytotoxicity against African green monkey Vero cells by SRB assay; assay type: cell-based; conditions: Chlorocebus sabaeus
Method in brief: (§1)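 Colorimetric cytotoxicity assay run on oral human epidermal carcinoma (KB), human breast cancer (BC), human small-cell lung cancer (NCI-H187) and African green monkey kidney fibroblast (Vero) cells. IC50 values are reported in µM.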

KB = assay: Cytotoxicity against human KB cells by SRB assay; assay type: functional, cell-based; method in brief: as §1
[1] = system: Mycobacterium tuberculosis; assay: Antituberculosis activity against Mycobacterium tuberculosis H37Ra after 4 days by Alamar blue assay; assay type: functional; conditions: 96 h
Method in brief: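 Microplate resazurin (Alamar Blue) growth-inhibition assay against M. tuberculosis H37Ra; MIC taken as the lowest concentration giving ≥90% growth inhibition.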

NCI-H187 = assay: Cytotoxicity against human NCI-H187 cells by SRB assay; assay type: functional, cell-based; method in brief: as §1
[2] = Cytotoxicity against human BC cells by SRB assay; assay type: functional, cell-based; method in brief: as §1
Human alphaherpesvirus 1 = assay: Antiviral activity against Herpes simplex virus type 1; assay type: functional, organism-based
Method in brief: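 HSV-1 antiviral activity read out by a colorimetric method, with IC50 values in µM.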

SMILES: CC(=O)[C@@]1(OCCc2ccccc2)OC[C@H]2C=C[C@H]3C[C@@H](C)CC[C@@H]3[C@]21C [OBLONGOLIDE Z]
- IC50 (Vero): 60 µM
- IC50 (KB): 37 µM
- MIC [1]: > 136 µM
- IC50 (NCI-H187): 32 µM
- IC50 [2]: 26 µM

SMILES: COc1cccc2c1C(=O)c1c(O)c3c(c(O)c1C2=O)C[C@@](O)(C(=O)CO)C[C@@H]3O[C@H]1C[C@H](N)[C@H](O)[C@H](C)O1 [DOXORUBICIN]
- IC50 (KB): 0.24 µM
- IC50 (NCI-H187): 0.08 µM

SMILES: C[C@H]1CC[C@H]2[C@H](C1)[C@@H]1O[C@@H]1[C@@H]1COC(=O)[C@]21C [OBLONGOLIDE Q]
- IC50 (Vero): > 212 µM
- IC50 (KB): > 85 µM
- MIC [1]: > 212 µM
- IC50 (NCI-H187): > 85 µM
- IC50 [2]: > 85 µM

SMILES: C[C@H]1CC[C@H]2[C@@H](C=C[C@@H]3[C@@H](O)O[C@@H](CO)C(=O)[C@@]32C)C1
- IC50 (Vero): > 178 µM
- IC50 (KB): > 71 µM
- MIC [1]: > 178 µM
- IC50 (NCI-H187): > 71 µM
- IC50 [2]: > 71 µM

SMILES: C[C@H]1CC[C@H]2[C@@H](C=C[C@@H]3CO[C@](C)(O)C(=O)[C@@]32C)C1 [OBLONGOLIDE T]
- IC50 (Vero): > 189 µM
- IC50 (KB): > 76 µM
- MIC [1]: > 189 µM
- IC50 (NCI-H187): > 76 µM
- IC50 [2]: > 76 µM

SMILES: C[C@H]1CC[C@H]2[C@@H](C=C[C@]3(O)COC(=O)[C@]23C)C1 [OBLONGOLIDE C]
- IC50 (Vero): > 212 µM
- IC50 (KB): > 85 µM
- MIC [1]: > 212 µM
- IC50 (NCI-H187): > 85 µM
- IC50 [2]: > 85 µM

SMILES: Cc1c2ccncc2c(C)c2c1[nH]c1ccccc12 [ELLIPTECINE]
- IC50 (Vero): 1.75 µM

SMILES: C[C@H]1CC[C@H]2[C@@H](C=C[C@@H]3COC(=O)[C@@]32C)C1 [OBLONGOLIDE]
- IC50 (Vero): > 227 µM
- IC50 (KB): > 91 µM
- MIC [1]: 227 µM (≈ 50 µg/mL)
- IC50 (NCI-H187): > 91 µM
- IC50 [2]: > 91 µM

SMILES: C[C@H]1CC[C@H]2[C@@H](C=C[C@@H]3COC(=O)[C@](O)(CO)[C@@]32C)C1 [OBLONGOLIDE W2]
- IC50 (Vero): > 178 µM
- IC50 (KB): > 71 µM
- MIC [1]: > 178 µM
- IC50 (NCI-H187): > 71 µM
- IC50 [2]: > 71 µM

SMILES: NNC(=O)c1ccncc1 [ISONIAZID]
- MIC [1]: 0.36 µM (≈ 0.0494 µg/mL)

SMILES: CO[C@]1(C(C)=O)OC[C@H]2C=C[C@H]3C[C@@H](C)CC[C@@H]3[C@]21C [OBLONGOLIDE Y]
- IC50 (Vero): > 180 µM
- IC50 (KB): > 72 µM
- MIC [1]: > 180 µM
- IC50 (NCI-H187): > 72 µM
- IC50 [2]: 48 µM

SMILES: C[C@H]1CC[C@H]2[C@@H](C=C[C@@H]3COC(=O)[C@@](O)(CO)[C@@]32C)C1 [OBLONGOLIDE W1]
- IC50 (Vero): > 178 µM
- IC50 (KB): > 71 µM
- MIC [1]: 178 µM (≈ 49.9 µg/mL)
- IC50 (NCI-H187): > 71 µM
- IC50 [2]: > 71 µM

SMILES: Nc1nc2c(ncn2COCCO)c(=O)[nH]1 [ACYCLOVIR]
- IC50 (Human alphaherpesvirus 1): 13 µM

SMILES: C[C@H]1CC[C@H]2[C@@H](C=C[C@@H]3CO[C@@](O)(CO)C(=O)[C@@]32C)C1 [OBLONGOLIDE X]
- IC50 (Vero): 96 µM
- IC50 (KB): > 71 µM
- MIC [1]: > 178 µM
- IC50 (NCI-H187): > 71 µM
- IC50 [2]: > 71 µM

SMILES: Cc1ccc(O)c2c1C[C@@H](C)OC2=O
- IC50 (Vero): > 260 µM
- IC50 (KB): > 104 µM
- MIC [1]: > 260 µM
- IC50 (NCI-H187): > 104 µM
- IC50 [2]: > 104 µM
